Source: article PMC9704493 (RSC Advances, 2022)
Blank lines part the entries; values can stand above or below the compound they belong to.

How the values were obtained:
MRC-5 fibroblasts = assay: MTT cell viability assay, MRC-5 normal fibroblasts; assay type: cell-based, human; conditions: for GI50: Homo sapiens, MRC5, 72 h, read-out: GI50 values (M) mean ± SD, MRC-5; for more active against the carcinoma cell lines than MRC-5: selectivity over MRC-5
Outline: (§1)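 Cells were seeded at 3 × 10^3 per well and grown for 24 h at 37 °C/5% CO2. A T0 plate was read at dosing and the others after 72 h. MTT (5 mg mL−1 in PBS) was added for 2.5 h, formazan dissolved in DMSO, and absorbance read at 550 nm. GI50 was interpolated, in triplicate. SI compares MRC-5 with cancer-line activity.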

MCF-7 cells [1] = assay: Cell count assay, MCF-7; assay type: cell-based; conditions: Homo sapiens, MCF7, 72 h, read-out: growth inhibition, cell count
Outline: (§2)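 Cancer lines were grown in RPMI 1640 with 10% FBS and 1% glutamine at 37 °C/5% CO2, at ≤30 passages. Cells were seeded at 2 × 10^4 per well in 6-well plates and exposed to test compound at 5 or 10 μM for 72 h. Cells were counted by haemocytometer and expressed as % of control (mean ± SD), from 2 independent experiments in triplicate.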

HCT-116 cells [2] = assay: Clonogenic assay, HCT-116 colony formation; assay type: cell-based, human; conditions: 24 h exposure, second group, printed as HCT-116; for colony formation: 10 μM
Outline: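 HCT-116 cells (RPMI 1640, 10% FBS, 1% glutamine) were seeded at 400 per well in 6-well plates and left to attach for 24 h. They were given test compound at 5 or 10 μM for 24 h, with medium alone as control. Cells were then washed with cold PBS and grown in fresh medium at 37 °C until control colonies reached ≥50 cells. Colonies were methanol-fixed, stained with 0.05% methylene blue and counted. Survival fraction is % of control, from five independent trials (n = 2 each).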

[3] = system: HCT-116 colorectal carcinoma cells; assay: MTT cell viability assay, HCT-116; assay type: cell-based, human; conditions: for Selectivity indices (SI), HCT-116: HCT-116 versus MRC-5 fibroblasts; for GI50: Homo sapiens, HCT-116, 72 h, read-out: GI50 values (M) mean ± SD, HCT-116
Outline: as §1

[4] = system: MCF-7 breast cancer cells; assay: MTT cell viability assay, MCF-7; assay type: cell-based, human; conditions: for GI50: Homo sapiens, MCF7, 72 h, read-out: GI50 values (M) mean ± SD, MCF-7; for Selectivity indices (SI), MCF-7: MCF-7 versus MRC-5 fibroblasts
Outline: as §1

[5] = system: caspases 3 and 7 in HCT-116 cells; assay: Caspase-3/7 activity assay, HCT-116; assay type: cell-based, human; conditions: HCT-116, 5 and 10 μM, 72 h
Outline: (§3)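 Cells kept in log growth (passaged twice weekly, 37 °C/5% CO2, ≤30 passages) were seeded at 3 × 10^3 per well in opaque white 96-well plates and allowed 24 h at 37 °C. Test compound was added at 5 and 10 μM from fresh 10 mM DMSO stocks for 72 h. Homogeneous caspase-3/7 reagent was added and mixed at 300–500 rpm for 30 s. After 30 min at room temperature, fluorescence was read at 499 nm and 521 nm. Experiments were run in triplicate and reported as mean ± SD.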

[6] = system: caspases 3 and 7 in MCF-7 cells; assay: Caspase-3/7 activity assay, MCF-7; assay type: cell-based, human; conditions: MCF-7, 5 and 10 μM, 72 h
Outline: as §3

HCT-116 cells [7] = assay: Cell count assay, HCT-116; assay type: cell-based; conditions: Homo sapiens, HCT-116, 72 h, read-out: growth inhibition, cell count
Outline: as §2

HCT-116 cells [8] = assay: Cell cycle assay; assay type: cell-based, human; conditions: HCT-116, 5 and 10 μM, 24 h
Outline: (§4)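 Cells were seeded in 10 cm dishes at 7 × 10^5 (control, 24 h) or 4 × 10^5 (48 and 72 h) per dish and left 24 h at 37 °C. They were then treated with test compound at 5 or 10 μM for 24 h. Floating and trypsinised cells were pooled, PBS-washed, held in cold hypotonic fluorochrome solution overnight at 4 °C in the dark, and analysed by flow cytometry (three internal repeats).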

MCF-7 cells [9] = assay: Cell cycle assay; assay type: cell-based, human; conditions: 24 h; for accumulation of events in G2/M phase: control 11%
Outline: as §4

PARP-1 in HCT-116 cells = assay: Western blot of whole and cleaved PARP, HCT-116; assay type: cell-based, human; conditions: HCT-116, 5 and 10 μM, 24 h
Outline: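 HCT-116 cells were seeded at 1–2 × 10^6 per dish, attached for 24 h, then exposed to test compound at 5 or 10 μM for 24 h. Lysate protein was measured by Bradford assay, and 50 μg per sample was run on SDS-PAGE and blotted to nitrocellulose. Blots were probed for PARP-1, with GAPDH as loading control, and quantified by densitometry. Data are mean ± SD of three independent experiments, analysed by ANOVA with Dunnett's test.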

ERK1/2 = assay: Preliminary ERK1/2 inhibition experiments

GI50 [3]: 1.6e-06 ± 1e-07 M
GI50 [4]: 1e-06 ± 4e-07 M
Compound: Cc1cccc(C=NNc2nc(-c3ccc(C#N)cc3)cs2)c1O [Compound 3f, 2-(2-(2-Hydroxy-3-methylbenzylidene) hydrazinyl)-4-(4-cyanophenyl) thiazole]
Pre-G1 events (HCT-116 cells [8]): 5–8%
GI50 (MRC-5 fibroblasts): 1.73e-05 ± 7e-07 M
SI over MRC-5 fibroblasts (MRC-5 fibroblasts; cancer cell line not given): > 10
more active against the carcinoma cell lines than MRC-5 (MRC-5 fibroblasts): > 10 ×
caspase 3 and 7 activation [5]: Significant dose-dependent caspase activation
accumulation of events in G2/M phase (MCF-7 cells [9]; MCF-7, 5 μM): 23%
accumulation of events in G2/M phase (MCF-7 cells [9]; MCF-7, 10 μM): 28%
pre-G1 cell populations (MCF-7 cells [9]; MCF-7, 5 and 10 μM): negligible
caspase 3 and 7 activation [6]: Significant dose-dependent caspase activation
PARP-1 cleavage (PARP-1 in HCT-116 cells): induces concentration-dependent PARP-1 cleavage
whole PARP expression (PARP-1 in HCT-116 cells): down-regulation of whole PARP
inhibition at 5 µM (MCF-7 cells [1]): 55 to 60%
inhibition at 10 µM (MCF-7 cells [1]): 100%
ERK1/2 inhibition (ERK1/2): showed ERK1/2 inhibition
inhibition of colony formation (HCT-116 cells [2]; 5 μM): completely inhibiting colony formation
colony formation (HCT-116 cells [2]): completely inhibiting colony formation
Selectivity indices (SI), HCT-116 [3]: 10.8
Selectivity indices (SI), MCF-7 [4]: 17.3

GI50 [3]: 4.4e-06 ± 3e-07 M
GI50 [4]: 7e-06 ± 3e-07 M
Compound: N#Cc1ccc(-c2csc(NN=Cc3cc(Br)ccc3O)n2)cc1 [Compound 3h, 2-(2-(5-Bromo-2-hydroxybenzylidene) hydrazinyl)-4-(4-cyanophenyl) thiazole]
GI50 (MRC-5 fibroblasts): 1.58e-05 ± 2e-07 M
inhibition at 10 µM (MCF-7 cells [1]): 65 to 70%
Selectivity indices (SI), HCT-116 [3]: 3.6
Selectivity indices (SI), MCF-7 [4]: 2.3

GI50 [3]: 1.1e-06 ± 5e-07 M
GI50 [4]: 2.54e-05 ± 1.6e-06 M
Compound: N#Cc1ccc(-c2csc(NN=Cc3c(Cl)cccc3Cl)n2)cc1 [Compound 3n, 2-(2-(2,6-Dichlorobenzylidene)hydrazinyl)-4-(4-cyanophenyl) thiazole]
GI50 (MRC-5 fibroblasts): 1.21e-05 ± 4e-07 M
inhibition at 5 µM (HCT-116 cells [7]): 50 to 55%
inhibition at 10 µM (HCT-116 cells [7]): 100%
Selectivity indices (SI), HCT-116 [3]: 11
Selectivity indices (SI), MCF-7 [4]: 0.5

The next lines start with the compound.

Compound: N#Cc1ccc(-c2csc(NN=Cc3c(F)c(F)c(F)c(F)c3F)n2)cc1 [3a′, 2-(2-((Pentafluorophenyl)methylene)hydrazinyl)-4-(4-cyanophenyl) thiazole]
GI50 (MRC-5 fibroblasts): 1.16e-05 ± 6e-07 M
inhibition at 10 µM (MCF-7 cells [1]): 90 to 95%
colony formation (HCT-116 cells [2]): completely prevented colony formation
Selectivity indices (SI), HCT-116 [3]: 2.8
GI50 [3]: 4.2e-06 ± 1e-06 M
GI50 [4]: 1.7e-06 ± 3e-07 M
Selectivity indices (SI), MCF-7 [4]: 6.8

Compound: N#Cc1ccc(-c2csc(NN=Cc3sccc3Br)n2)cc1 [3b′, 2-(2-((3-Bromothiophen-2-yl)methylene)hydrazinyl)-4-(4-cyanophenyl) thiazole]
GI50 (MRC-5 fibroblasts): 1.95e-05 ± 3e-07 M
more active against the carcinoma cell lines than MRC-5 (MRC-5 fibroblasts): > 5 ×
caspase 3 and 7 activation [5]: Significant dose-dependent caspase activation
caspase 3 and 7 activation [6]: Significant dose-dependent caspase activation
inhibition at 5 µM (HCT-116 cells [7]): 50 to 55%
inhibition at 10 µM (HCT-116 cells [7]): 90 to 95%
colony formation (HCT-116 cells [2]): completely prevented colony formation
Selectivity indices (SI), HCT-116 [3]: 12.2
GI50 [3]: 1.6e-06 ± 2e-07 M
GI50 [4]: 3.9e-06 ± 5e-07 M
Selectivity indices (SI), MCF-7 [4]: 5
